Test results taken from ChEMBL document CHEMBL1125925, “DNA-directed alkylating agents. 4. 4-anilinoquinoline-based minor groove directed aniline mustards” (J Med Chem, 1991).
The source made the active and inactive calls.

How the values were obtained:
P388 [1] = experiment: Evaluation in vivo against […] cell line for percentage increase in lifespan of drug-treated tumor-bearing animals when treated at 225 mg/kg dose.(ILS); format: functional, Mus musculus
Outline: (§1)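 Animals received 10^6 P388 cells intraperitoneally. On day 1, 24 h after inoculation, a single intraperitoneal drug dose was given in 0.1 mL of 30% v/v dimethylacetamide/water. ILS is the percentage increase in lifespan of treated tumor-bearing animals at the optimal dose, defined as the dose giving maximal life extension. ILS above 20% is counted as significant.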

[2] = Hypersensitivity factor value is IC50 of (AA8) to that of UV4 where UV4 is a mutant AA8 line lacking the ability to perform incision repair; format: functional
Outline: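 HF is IC50(AA8)/IC50(UV4), where UV4 is an AA8 mutant lacking incision repair. Both lines were grown in Alpha MEM with 10% fetal calf serum and given an 18 h drug exposure, then washed and grown 72 h more. Cell density was read by methylene blue staining, and IC50 was set at 50% of control density.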

Bos taurus = species: Bos taurus; experiment: Spectrophotometry for binding to calf thymus DNA in 0.01 M HEPES buffer (pH 7.0) at 25 degree C; format: ADME; conditions: cattle
CHO-AA8 = experiment: Inhibition of cell growth in culture against Chinese hamster ovary derived cell line, AA8; format: functional, cell-based, Cricetulus griseus
Outline: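 AA8 Chinese hamster ovary cells were kept in log phase in Alpha MEM with 10% fetal calf serum and exposed to drug for 18 h. Drug was removed by three washes with fresh medium, then cells were grown a further 72 h. Cell density was read by methylene blue staining. IC50 is the nominal concentration reducing cell density to 50% of controls, with eight controls per plate. Values are means of three determinations.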

P388 [3] = experiment: Evaluation in vivo against […] cell line for percentage increase in lifespan of drug-treated tumor-bearing animals when treated at 30 mg/kg dose.(ILS); format: functional, Mus musculus; outline: as §1
P388 [4] = experiment: Inhibition of cell growth in culture against wild type P388 murine leukemia; format: functional, cell-based, Mus musculus
Outline: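 Wild-type P388 murine leukemia cells were kept in log phase in RPMI 1640 with 10% fetal calf serum. Drug was present throughout the 72 h growth period. Final cell density was read by a modified MTT method. IC50 is the nominal concentration reducing cell density to 50% of controls, with eight controls per plate. Values are means of three determinations.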

P388 [5] = experiment: Evaluation in vivo against […] cell line for percentage increase in lifespan of drug-treated tumor-bearing animals at 100 mg/kg dose.(ILS); NA=Compound inactive at nontoxic doses; format: functional, organism-based; design: dose 100 mg/kg; conditions: Mus musculus; outline: as §1
P388 [6] = experiment: Evaluation in vivo against […] cell line for percentage increase in lifespan of drug-treated tumor-bearing animals when treated at 45 mg/kg dose.(ILS); format: functional, Mus musculus; outline: as §1
P388 [7] = experiment: Evaluation in vivo against […] cell line for percentage increase in lifespan of drug-treated tumor-bearing animals at 30 mg/kg dose.(ILS); NA=Compound inactive at nontoxic doses; format: functional, organism-based; design: dose 30 mg/kg; conditions: Mus musculus; outline: as §1

| Structure (SMILES) | Increase (P388 [1]) | Ratio [2] | Log K (Bos taurus) | IC50 (CHO-AA8; Cricetulus griseus, CHO-AA8) | Increase (P388 [3]) | IC50 (P388 [4]; p388) | Increase (P388 [5]) | Increase (P388 [6]) | IC50 (CHO-AA8; cho-aa8) | Increase (P388 [7]) | IC50 (P388 [4]; Mus musculus, P388) |
| --- | --- | --- | --- | --- | --- | --- | --- | --- | --- | --- | --- |
| O=C(O)CCCc1ccc(N(CCCl)CCCl)cc1 [CHLORAMBUCIL] | 37% | 58 | – | – | – | – | – | – | – | – | – |
| C[n+]1ccc(Nc2ccc(Oc3ccc(N(CCCl)CCCl)cc3)cc2)c2ccccc21 | – | 23 | 6.45 M-1 | 650 nM | 20% | – | – | – | – | – | – |
| C[n+]1ccc(Nc2ccc(C(=O)c3ccc(N(CCCl)CCCl)cc3)cc2)c2ccccc21 | – | 6.4 | 6.61 M-1 | 2850 nM | – | 1210 nM | inactive | – | – | – | – |
| C[n+]1ccc(Nc2ccc(Cc3ccc(N(CCCl)CCCl)cc3)cc2)c2ccccc21 | – | 20 | 6.58 M-1 | – | – | 72 nM | – | 46% | 600 nM | – | – |
| CCN(CCCl)c1ccc(Oc2ccc(Nc3ccnc4ccccc34)cc2)cc1 | – | 11.3 | – | 7000 nM | – | – | – | – | – | inactive | 500 nM |
| C[n+]1ccc(Nc2ccc(C(=O)Nc3ccc(N(CCCl)CCCl)cc3)cc2)c2ccccc21 | – | 17 | 6.48 M-1 | 340 nM | 28% | 490 nM | – | – | – | – | – |
